TNAP inh noacc = inhibitors of human TNAP without phosphate acceptor | hit rate 0.26% among 200,000 | inhibition, % at 20 µM | P05186 | AID 1012 | purified TNAP, CDP-star luminescence, 30 min;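 active = tissue-nonspecific alkaline phosphatase inhibition above about 50% at 20 µM in the single-dose screen, limit read from the data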;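 also: 0% = DMSO negative control and 100% = EDTA positive control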
TNAP act hi DEA = increases human TNAP activity under high phosphate acceptor concentration | purified TNAP, CDP-star luminescence, 1 M DEA, 30 min; stronger effect = higher value; 0 = EDTA background, 1 = DMSO-only activity | AID 1136 | activation factor at 20 µM | 200,000 tested, under 10 active;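 active = activation factor at least 2 at 20 µM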
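system = human TNAP | amount = enzyme diluted 1/800 final | reagent = 100 µM CDP-star substrate | signal = luminescent substrate turnover signal | dosing = one dose, 20 µM | benchmarks = EDTA negative control, DMSO positive control | measure = activation factor | timing = 30 min reaction, room temperature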
PMI act satM6P = PMI (human) activation, high substrate; P34949; coupled PMI enzyme assay, resazurin fluorescence, 20 min; stronger effect = higher value; 1 = untreated enzyme, 0 = substrate-free blank; activation factor at 20 µM; hit rate 0.34% among 190,000;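 active = activation factor of 2 or more at 20 µM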
Target sequence (P34949 whole entry, looked up): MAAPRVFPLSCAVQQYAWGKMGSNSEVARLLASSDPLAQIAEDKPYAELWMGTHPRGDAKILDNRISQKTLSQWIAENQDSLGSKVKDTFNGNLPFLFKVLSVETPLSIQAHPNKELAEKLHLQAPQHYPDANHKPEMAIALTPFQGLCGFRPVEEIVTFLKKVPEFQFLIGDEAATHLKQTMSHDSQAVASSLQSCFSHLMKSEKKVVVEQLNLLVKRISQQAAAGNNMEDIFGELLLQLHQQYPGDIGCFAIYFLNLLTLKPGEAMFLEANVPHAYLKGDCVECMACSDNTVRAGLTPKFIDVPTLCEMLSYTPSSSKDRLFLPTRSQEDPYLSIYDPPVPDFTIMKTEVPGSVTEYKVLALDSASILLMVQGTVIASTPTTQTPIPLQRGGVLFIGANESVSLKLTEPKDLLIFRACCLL
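Material: human phosphomannose isomerase with PGI, G6PDH, diaphorase coupling enzymes; amount: PMI at 15 ng/mL final; also added: Mannose-6-phosphate 1.0 mM (near-saturating) plus 0.22 mM NADP+; incubation: enzyme reaction with compound 20 min at room temperature; signal: resorufin fluorescence (Ex 544/Em 590 nm) from resazurin via diaphorase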
PMI activator = phosphomannose isomerase (human) activation; activation factor at 20 µM; AID 1214; P34949; purified human PMI, coupled resazurin fluorescence, 20 min; stronger effect = higher value; 1 = vehicle control, 0 substrate-free wells; hit rate 0.005% among 190,000;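 active = activation factor of 2 or more at 20 µM, relative to plate controls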
TNAP inh hiacc = blocks human TNAP under high phosphate acceptor concentration | AID 1135 | purified TNAP, CDP-star luminescence, 1 M DEA | inhibition, % at 20 µM | hit rate 0.03% among 200,000;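 active = over 50% inhibition of tissue-nonspecific alkaline phosphatase at 20 µM in the single-dose screen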;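 also: plate controls were DMSO wells for no effect and EDTA-quenched wells as full inhibition for full effect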
Active calls of the source: *. A selection: hits, their analogues and other compounds. The true share with any hit is near 0.6%.

Cc1ccc(S(=O)(=O)N=Nc2c(O)[nH]c3ccccc23)cc1C was read as TNAP inh noacc -7.3, TNAP act hi DEA 1, PMI act satM6P 2.2*, PMI activator 1.9 and TNAP inh hiacc -4.8.
For Cc1ccccc1-c1oc(C)c(C)[n+]1[O-] the results were TNAP inh noacc -13.4, TNAP act hi DEA 1, PMI act satM6P 1.2, PMI activator 1.3 and TNAP inh hiacc -4.1.
Screening COc1ccc(Cc2nnc3c4cnn(C)c4ncn23)cc1 returned TNAP inh noacc 35.1, TNAP act hi DEA 1, PMI act satM6P 1, PMI activator 1 and TNAP inh hiacc -2.9.
For C/C(=N\NC(=O)CSCc1ccccc1Cl)c1cc(O)ccc1O the results were TNAP inh noacc 75.1*, TNAP act hi DEA 0.9, PMI act satM6P 1, PMI activator 1 and TNAP inh hiacc 6.4.
Screening Cc1ccc(S(=O)(=O)Nc2c(C)n(C)n(-c3ccccc3)c2=O)cc1C(=O)OCC(=O)N1CCCC(C)C1 (configuration not stated) returned TNAP inh noacc -10.4, TNAP act hi DEA 1.1, PMI act satM6P 0.9, PMI activator 0.9 and TNAP inh hiacc -5.4.
For COCCN=c1scc(-c2ccco2)n1/N=C/c1ccc(O)c(O)c1O the results were TNAP inh noacc 18.8, TNAP act hi DEA 0.9, PMI act satM6P 0.5, PMI activator 0.3 and TNAP inh hiacc 12.4.
Cc1ccc(-c2cccc(CN3CCN(C4CCN(C(C)C)CC4)C(CCO)C3)c2)o1 (configuration not stated) was read as TNAP inh noacc -2.7, TNAP act hi DEA 1, PMI act satM6P 1, PMI activator 0.9 and TNAP inh hiacc -1.6.
Fc1ccc(-c2[nH]ncc2-c2nnnn2-c2ccccc2)c(F)c1 was read as TNAP inh noacc 84.3*, TNAP act hi DEA 0.9, PMI act satM6P 0.9, PMI activator 0.9 and TNAP inh hiacc 5.7.
`C/C(=N\OCC(=O)Nc1ccccc1Br)c1cccs1` gave TNAP inh noacc -13.9, TNAP act hi DEA 1.1, PMI act satM6P 1, PMI activator 0.9 and TNAP inh hiacc -6.5.
CC1=Nn2c(nnc2-c2cc(-c3ccccc3)n[nH]2)SC1 was read as TNAP inh noacc 50.7*, TNAP act hi DEA 1, PMI act satM6P 1, PMI activator 1 and TNAP inh hiacc -1.0.
CCOC(=O)C(=O)NNc1ccc(Cl)cc1 was read as TNAP inh noacc -12.4, TNAP act hi DEA 1, PMI act satM6P 2.5*, PMI activator 1.7 and TNAP inh hiacc -4.8.
`COc1cc2oc3ccccc3c2cc1N(CC(=O)N1CCCCC1)S(=O)(=O)c1ccc(C)cc1` gave TNAP inh noacc -7.4, TNAP act hi DEA 1.1, PMI act satM6P 0.9, PMI activator 0.8 and TNAP inh hiacc -8.1.
For O=C1[C@H]2[C@H](ON3CCCC[C@H]23)C(=O)N1c1ccc(Cl)cc1 the results were TNAP inh noacc -0.1, TNAP act hi DEA 1, PMI act satM6P 1, PMI activator 1 and TNAP inh hiacc 1.1.
CC1CCN(C(=O)COC(=O)c2n[nH]c3ccccc23)CC1 was read as TNAP inh noacc 58.3*, TNAP act hi DEA 1, PMI act satM6P 1, PMI activator 1 and TNAP inh hiacc -0.3.
For Cc1ccc(N(CC(=O)N=Nc2c(O)[nH]c3ccccc23)S(C)(=O)=O)c(C)c1 the results were TNAP inh noacc -23.0, TNAP act hi DEA 1, PMI act satM6P 0.9, PMI activator 0.9 and TNAP inh hiacc -1.1.
`COc1cc([N+](=O)[O-])cc(/C=N/N(CCC#N)C(C)=O)c1O` gave TNAP inh noacc 17.2, TNAP act hi DEA 0.8, PMI act satM6P 0.6, PMI activator 0.8 and TNAP inh hiacc 16.6.
For N#CC1=C(N)Oc2n[nH]c(-c3ccccc3)c2C1c1ccncc1 (configuration not stated) the results were TNAP inh noacc 53.0*, TNAP act hi DEA 1, PMI act satM6P 0.9, PMI activator 0.9 and TNAP inh hiacc -2.7.
Screening COc1ccccc1-c1nnc2n1N=C(c1ccc(O)c(O)c1)CS2 returned TNAP inh noacc 66.7*, TNAP act hi DEA 1, PMI act satM6P 0.9, PMI activator 0.6 and TNAP inh hiacc 4.4.
For O=C(O)c1ccccc1C(=O)NNc1ccc(Cl)cc1Cl the results were TNAP inh noacc -5.2, TNAP act hi DEA 1, PMI act satM6P 2.7*, PMI activator 1.7 and TNAP inh hiacc 3.0.
Screening O=C(c1ccc(Cl)cc1)C1C2C(=O)N(c3ccccc3)C(=O)C2C2CCCN21 (configuration not stated) returned TNAP inh noacc 4.7, TNAP act hi DEA 1, PMI act satM6P 2*, PMI activator 1.6 and TNAP inh hiacc -1.9.
Screening Cc1cccc(C)c1OCc1nnc2c3cnn(C)c3ncn12 returned TNAP inh noacc 73.7*, TNAP act hi DEA 1, PMI act satM6P 0.8, PMI activator 0.8 and TNAP inh hiacc -2.1.
Screening CC(=O)NNc1ncnc2c1cnn2-c1ccc(C)c(C)c1 returned TNAP inh noacc -190.2, TNAP act hi DEA 1, PMI act satM6P 1, PMI activator 1 and TNAP inh hiacc 1.6.
CCN1C=C(C(=O)OC)C(c2cccc(OC)c2OC)C(C(=O)OC)=C1 was read as TNAP inh noacc -20.6, TNAP act hi DEA 1.1, PMI act satM6P 1.1, PMI activator 1.1 and TNAP inh hiacc -7.7.
O=C(Nc1n[nH]c(C2CCCCC2)n1)C1CCCCC1 was read as TNAP inh noacc 72.4*, TNAP act hi DEA 1, PMI act satM6P 1, PMI activator 1 and TNAP inh hiacc -1.4.
`O=C(OCC(=O)N1CCCCCC1)c1n[nH]c(=O)c2ccccc12` gave TNAP inh noacc -7.2, TNAP act hi DEA 1.1, PMI act satM6P 1.1, PMI activator 1 and TNAP inh hiacc -6.9.
Cc1cc(SCC(=O)OCC(=O)NCC2CCCO2)c(C)cc1Br (configuration not stated) was read as TNAP inh noacc -10.2, TNAP act hi DEA 1, PMI act satM6P 1.1, PMI activator 1 and TNAP inh hiacc -4.5.
`CCCN1CCC(=NNC(=O)c2ccc(Br)o2)CC1` gave TNAP inh noacc 11.5, TNAP act hi DEA 1, PMI act satM6P 1, PMI activator 1.1 and TNAP inh hiacc -4.4.
`NNC(=O)c1ccc2c(c1)S(=O)(=O)NNC2=O` gave TNAP inh noacc 3.9, TNAP act hi DEA 1, PMI act satM6P 2.9*, PMI activator 1.9 and TNAP inh hiacc -1.9.
Screening Cc1ccc(C)c(NNC(N)=S)c1 returned TNAP inh noacc 3.2, TNAP act hi DEA 1, PMI act satM6P 1.9, PMI activator 1.7 and TNAP inh hiacc -3.2.
Screening C/C(=N\Nc1ccccc1Cl)c1ccc(-n2ccnc2)cc1 returned TNAP inh noacc -3.7, TNAP act hi DEA 1, PMI act satM6P 2.7*, PMI activator 1.7 and TNAP inh hiacc -3.4.

Screens: PubChem BioAssay, Sanford-Burnham Center for Chemical Genomics
